{"data": "Published values collected from several papers", "target": "Death-associated protein kinase 1 (DAPK1, Homo sapiens, UniProt P53355)", "note": "Protocols differ between the studies behind these lines."}
{"Structure (SMILES)": "CN(C)C1CCN(CC#Cc2nn(C3CCCC3)c3nc(NCc4ccccc4)ncc23)C1 (centres unmarked)", "test": "enzyme activity, inhibitor, FRET", "conditions": "1 µM", "measurement": "inhibition", "value": "-2%"}
{"Structure (SMILES)": "C[C@@]1(Cc2ccc(C#N)cc2)C(=O)N(c2cc(Cl)cc(Cl)c2)c2ncc(C(=O)NC3(c4nc(C5CCC5)no4)CC3)n21", "test": "cell-free assay, competition with immobilised ligand", "conditions": "1 µM", "measurement": "remaining binding", "value": "100%"}
{"Structure (SMILES)": "CCCOc1ccc(OC)c(F)c1C(=O)c1ccc(C(=O)N[C@@H]2CNC[C@H]2NC(=O)c2ccc3[nH]ncc3c2)cc1", "test": "enzyme activity, inhibitor", "conditions": "10 µM", "measurement": "remaining activity", "value": "81%"}
{"Structure (SMILES)": "Oc1cccc(-c2nc(N3CCOCC3)c3oc4ncccc4c3n2)c1", "test": "enzyme activity, inhibitor", "conditions": "10 µM", "measurement": "remaining activity", "value": "30%"}
{"Structure (SMILES)": "Cc1cc(NC(=O)c2cccc3cc(-c4cccc5[nH]nc(N)c45)ccc23)ccc1F", "test": "enzyme activity, inhibitor", "conditions": "0.1 µM", "measurement": "activity vs control", "value": "88%"}
{"Structure (SMILES)": "CN(C)c1ncnc(-c2ccc3nc(Nc4cc(CN5CCN(C(=O)CC(F)(F)F)CC5)ccn4)[nH]c3c2)c1Cl", "test": "cell-free assay, competition with immobilised ligand", "conditions": "1 µM", "measurement": "remaining binding", "value": "100%"}
{"Structure (SMILES)": "CC(C)(C)c1nc2c(s1)c1nc(N)ncc1c1ccc(NS(=O)(=O)c3c(F)cccc3F)c(F)c12", "test": "enzyme activity, inhibitor, radiometric", "conditions": "1 µM", "measurement": "remaining activity", "value": "79%"}
{"Structure (SMILES)": "CS(=O)(=O)NCC[C@H](NC(=O)c1cncc2c1cnn2-c1ccc(F)cc1)c1ccnc(S(C)(=O)=O)c1", "test": "cell-free assay, competition with immobilised ligand", "conditions": "1 µM", "measurement": "remaining binding", "value": "100%"}
{"Structure (SMILES)": "Nc1ncnc2occ(-c3ccc(NC(=O)Nc4cc(C(F)(F)F)ccc4F)cc3)c12", "test": "cell-free assay, inhibitor", "conditions": "20 µM", "measurement": "remaining signal", "value": "29%"}
{"Structure (SMILES)": "O=C1Nc2ccc(Cl)cc2C1=Cc1cc(Cl)c(O)c(Cl)c1", "test": "cell-free assay", "conditions": "0.5 µM", "measurement": "remaining signal", "value": "90%"}
{"Structure (SMILES)": "CCCCN(CCCC)C(=O)CN1C[C@H](c2cc(OC)c3c(c2)OCO3)[C@@H](C(=O)O)[C@@H]1CC(C)(C)CCC", "test": "cell-free assay, competition with immobilised ligand", "conditions": "1 µM", "measurement": "remaining binding", "value": "100%"}
{"Structure (SMILES)": "COc1cc(/C=C/C(=O)CC(=O)/C=C/c2ccc(O)c(OC)c2)ccc1O", "test": "enzyme activity, inhibitor", "conditions": "1 µM", "measurement": "activity vs control", "value": "93%"}
{"Structure (SMILES)": "CCCS(=O)(=O)Nc1ccc(F)c(C(=O)c2c[nH]c3ncc(-c4ccc(Cl)cc4)cc23)c1F", "test": "enzyme activity, inhibitor", "conditions": "1 µM", "measurement": "inhibition", "value": "< 10%"}
{"Structure (SMILES)": "FC(F)(F)Oc1cccc(-c2cnc3ccc(-c4ccncc4)nn23)c1", "test": "enzyme activity, inhibitor, radiometric", "conditions": "5 µM", "measurement": "activity vs control", "value": "91%"}
{"Structure (SMILES)": "CC(=O)Nc1c(C(C)=O)c(=O)n(C)c2nc(-c3ccc(Cl)cc3Cl)c(-c3ccc(Cl)cc3)cc12", "test": "cell-free assay, competition with immobilised ligand", "conditions": "1 µM", "measurement": "remaining binding", "value": "100%"}
{"Structure (SMILES)": "CS(=O)(=O)CCNCc1ccc(-c2ccc3ncnc(Nc4ccc(OCc5cccc(F)c5)c(Cl)c4)c3c2)o1", "test": "cell-free assay", "conditions": "0.5 µM", "measurement": "remaining signal", "value": "107%"}
{"Structure (SMILES)": "FC(F)c1nc2ccccc2n1-c1nc(N2CCOCC2)nc(N2CCOCC2)n1", "test": "enzyme activity, inhibitor", "conditions": "10 µM", "measurement": "remaining activity", "value": "75%"}
{"Structure (SMILES)": "O=C1NC(=O)c2cc(Nc3ccc(F)cc3)c(Nc3ccc(F)cc3)cc21", "test": "cell-free assay", "conditions": "0.5 µM", "measurement": "remaining signal", "value": "81.3%"}
{"Structure (SMILES)": "CCC(=O)N[C@H]1CC[C@@H](C(=O)N(C)c2ccc(-c3nc4ccccc4o3)cc2)C1", "test": "cell-free assay, competition with immobilised ligand", "conditions": "1 µM", "measurement": "remaining binding", "value": "96%"}
{"Structure (SMILES)": "Cc1ccc(NC(=O)c2ccc(CN3CCN(C)CC3)cc2)cc1Nc1nc(-c2cccnc2)cs1", "test": "cell-free assay", "conditions": "0.5 µM", "measurement": "remaining signal", "value": "97.5%"}
{"Structure (SMILES)": "Cc1ccc(Nc2nccc(N(C)c3ccc4c(C)n(C)nc4c3)n2)cc1S(N)(=O)=O", "test": "enzyme activity, inhibitor", "conditions": "10 µM", "measurement": "inhibition", "value": "12%"}
{"Structure (SMILES)": "CCOC(=O)c1cc2cc(-c3cc(C(=O)NCc4ccc(C(=O)O)cc4)nn3C)ccc2[nH]1", "test": "cell-free assay, competition with immobilised ligand", "conditions": "0.1 µM", "measurement": "remaining binding", "value": "84%"}
{"Structure (SMILES)": "COc1cc(Nc2cnc(C#N)c(O[C@H](C)CN(C)C)n2)ncc1-c1cnn(C)c1", "test": "enzyme activity, inhibitor, radiometric", "conditions": "1 µM", "measurement": "remaining activity", "value": "95%"}
{"Structure (SMILES)": "CNC(=O)c1cc(Oc2ccc(NC(=O)Nc3ccc(Cl)c(C(F)(F)F)c3)cc2)ccn1", "test": "enzyme activity, inhibitor", "conditions": "10 µM", "measurement": "inhibition", "value": "12%"}
{"Structure (SMILES)": "CS(=O)(=O)N1CCCC(NC(=O)[C@H](CCC2CCCCC2)NC(=O)c2ccc(CNc3ncnc4c3nnn4-c3ccccc3)cc2)C1 (some centres unmarked)", "test": "cell-free assay, competition with immobilised ligand", "conditions": "0.1 µM", "measurement": "remaining binding", "value": "92%"}
{"Structure (SMILES)": "Cc1sc(C(=O)NC2COC2)cc1-n1cc(NC(=O)Nc2c(F)cccc2Cl)cn1", "test": "enzyme activity, inhibitor", "conditions": "10 µM", "measurement": "remaining activity", "value": "104%"}
